Data on 23 molecules can be found in ChEMBL document CHEMBL3352617, “Discovery of 9-(1-phenoxyethyl)-2-morpholino-4-oxo-pyrido[1,2-a]pyrimidine-7-carboxamides as oral PI3Kβ inhibitors, useful as antiplatelet agents” (Bioorg Med Chem Lett, 2014).

In series [1] the test system is Hepatocyte. Description: Intrinsic clearance in human hepatocytes at 2 uM by LCMS analysis. It is filed as ADME, cell-based. Put shortly: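 Test compound incubated with human hepatocytes. Intrinsic clearance and half-life derived from compound disappearance.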
The nature of series [2]: Lipophilicity, log D of the compound at pH 7.4 by HPLC method. It counts as physicochemical. To be noted: buffer. The procedure, abridged: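 LogD measured experimentally at pH 7.4 by an HPLC method.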
Series [3] is described as follows: Apparent permeability across apical to basolateral side of human Caco2 cells at 10 uM at pH 6.5 by LC-tandem MS analysis. It counts as ADME, cell-based. To be noted: Caco-2, pH 6.5. Put shortly: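 Caco-2 monolayers, apical-to-basolateral transport at pH 6.5. Result given as apparent permeability (Papp).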
A general note: Passage across Caco-2 layers is used to estimate intestinal permeability.

A short description of series [4]: Antiplatelet activity against human platelet assessed as inhibition of collagen-induced platelet rich plasma aggregation by light transmission aggregometry. It is filed as functional, cell-free. The procedure, abridged: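 Human platelet rich plasma stimulated with collagen. Aggregation read by light transmission aggregometry in an in-house 96-well plate format.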

Series [5] has as its target Phosphatidylinositol 4,5-bisphosphate 3-kinase catalytic subunit beta isoform (Homo sapiens, UniProt P42338). Briefly: Inhibition of human recombinant PI3Kbeta assessed as PIP3 production by AlphaScreen assay. On the technique in general: In Alpha technology, singlet oxygen from a donor bead excites a nearby acceptor bead.
In series [6] the target is Phosphatidylinositol 4,5-bisphosphate 3-kinase catalytic subunit alpha isoform (Homo sapiens, UniProt P42336). Briefly: Inhibition of human recombinant PI3Kalpha assessed as PIP3 production by AlphaScreen assay.
Sequence of Phosphatidylinositol 4,5-bisphosphate 3-kinase catalytic subunit alpha isoform (P42336 whole entry, canonical isoform): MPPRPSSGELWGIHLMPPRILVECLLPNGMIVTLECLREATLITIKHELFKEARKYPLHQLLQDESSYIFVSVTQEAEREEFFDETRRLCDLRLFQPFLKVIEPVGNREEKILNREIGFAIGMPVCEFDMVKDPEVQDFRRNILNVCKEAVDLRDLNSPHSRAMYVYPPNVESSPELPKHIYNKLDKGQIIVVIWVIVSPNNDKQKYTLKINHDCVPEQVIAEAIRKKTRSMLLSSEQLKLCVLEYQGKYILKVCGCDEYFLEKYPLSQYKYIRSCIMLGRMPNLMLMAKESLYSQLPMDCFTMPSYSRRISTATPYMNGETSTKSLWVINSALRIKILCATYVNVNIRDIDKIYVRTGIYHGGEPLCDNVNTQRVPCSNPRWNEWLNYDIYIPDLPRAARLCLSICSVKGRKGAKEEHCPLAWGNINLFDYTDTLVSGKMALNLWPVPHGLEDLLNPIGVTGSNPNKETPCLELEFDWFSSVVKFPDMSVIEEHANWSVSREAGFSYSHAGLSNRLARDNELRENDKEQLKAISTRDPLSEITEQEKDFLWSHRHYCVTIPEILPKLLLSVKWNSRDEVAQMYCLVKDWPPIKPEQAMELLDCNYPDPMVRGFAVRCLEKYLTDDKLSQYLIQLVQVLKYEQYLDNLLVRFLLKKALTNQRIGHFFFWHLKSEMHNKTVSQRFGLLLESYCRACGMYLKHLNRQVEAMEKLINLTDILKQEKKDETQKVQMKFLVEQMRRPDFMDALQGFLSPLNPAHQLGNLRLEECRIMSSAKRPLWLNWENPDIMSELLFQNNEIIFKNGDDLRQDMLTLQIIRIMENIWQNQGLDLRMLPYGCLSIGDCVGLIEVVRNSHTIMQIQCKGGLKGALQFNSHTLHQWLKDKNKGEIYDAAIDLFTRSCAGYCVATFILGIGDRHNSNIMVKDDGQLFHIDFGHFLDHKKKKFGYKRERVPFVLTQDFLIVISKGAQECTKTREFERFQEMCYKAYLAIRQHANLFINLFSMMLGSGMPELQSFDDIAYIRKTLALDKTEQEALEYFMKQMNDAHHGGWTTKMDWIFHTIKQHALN

Sequence of Phosphatidylinositol 4,5-bisphosphate 3-kinase catalytic subunit beta isoform (P42338 whole entry, canonical isoform): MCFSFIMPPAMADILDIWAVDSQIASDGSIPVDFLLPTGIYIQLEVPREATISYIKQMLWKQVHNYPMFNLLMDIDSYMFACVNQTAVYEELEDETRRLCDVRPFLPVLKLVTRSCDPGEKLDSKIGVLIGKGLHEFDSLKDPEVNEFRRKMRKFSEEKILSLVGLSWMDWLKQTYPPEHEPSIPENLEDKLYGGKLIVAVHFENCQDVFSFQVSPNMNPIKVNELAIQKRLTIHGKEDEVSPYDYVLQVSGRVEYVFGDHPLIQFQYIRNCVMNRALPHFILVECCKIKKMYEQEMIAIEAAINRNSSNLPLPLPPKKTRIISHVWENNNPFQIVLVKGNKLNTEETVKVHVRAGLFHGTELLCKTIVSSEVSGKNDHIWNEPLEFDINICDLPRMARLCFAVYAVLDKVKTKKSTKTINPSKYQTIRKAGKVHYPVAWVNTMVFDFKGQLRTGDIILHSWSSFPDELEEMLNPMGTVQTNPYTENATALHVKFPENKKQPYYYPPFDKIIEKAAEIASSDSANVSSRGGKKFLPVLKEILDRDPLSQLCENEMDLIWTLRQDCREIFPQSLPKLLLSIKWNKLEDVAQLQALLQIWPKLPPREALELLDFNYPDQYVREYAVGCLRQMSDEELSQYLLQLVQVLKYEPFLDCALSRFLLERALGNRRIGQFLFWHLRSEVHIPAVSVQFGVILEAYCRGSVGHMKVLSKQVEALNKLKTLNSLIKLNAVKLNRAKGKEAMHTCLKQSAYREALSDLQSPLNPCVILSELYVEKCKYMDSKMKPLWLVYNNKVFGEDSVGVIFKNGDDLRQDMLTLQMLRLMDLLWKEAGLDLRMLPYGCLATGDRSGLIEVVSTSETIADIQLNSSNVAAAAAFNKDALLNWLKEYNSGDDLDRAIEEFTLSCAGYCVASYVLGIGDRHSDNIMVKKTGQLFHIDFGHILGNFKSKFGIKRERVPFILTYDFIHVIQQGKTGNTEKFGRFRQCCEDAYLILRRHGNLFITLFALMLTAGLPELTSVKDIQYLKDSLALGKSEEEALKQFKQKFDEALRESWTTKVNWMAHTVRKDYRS

By logD is commonly meant lipophilicity at a set pH, counting ionised and neutral species. High values mean a more lipophilic compound, low ones a more hydrophilic compound. As a reminder, the Papp A→B is the apparent permeability from the apical to the basolateral side of a cell layer. For `Cc1cc(C(C)Nc2ccccc2-c2nnn[nH]2)c2nc(N3CCOCC3)cc(=O)n2c1` (racemic), the “Intrinsic clearance (CLint)” value in series [1] is 18.1 µL/min. The same molecule had a logD in series [2] of 0.8. Further, the Papp A→B at 10 µM in series [3] amounted to 0.08 ×10⁻⁶ cm/s.
As usually defined, the IC50 is the concentration needed to halve the response being measured. In the case of `Cc1c(F)cccc1OC(C)c1cc(C(=O)N(C)CCO)cn2c(=O)cc(N3CCOCC3)nc12` (racemic), the IC50 in series [4] was determined as 700 nM. The same molecule came in with a logD in series [2] of 3.3.
With `CC(Nc1ccccc1)c1cc(C(=O)N(C)CC(=O)O)cn2c(=O)cc(N3CCOCC3)nc12` (racemic), the “Intrinsic clearance (CLint)” value in series [1] was below 4 µL/min. Moreover, the logD in series [2] worked out at 0.6. In series [3], the Papp A→B at 10 µM was 1 ×10⁻⁶ cm/s.
The corresponding values for `Cc1cc(C(C)Nc2cccc(C(=O)O)c2)c2nc(N3CCOCC3)cc(=O)n2c1` (racemic) are below 4 µL/min, 0.3 and 0.9 ×10⁻⁶ cm/s.
For the molecule `Cc1ccccc1OC(C)c1cc(C(=O)N(C)CCO)cn2c(=O)cc(N3CCOCC3)nc12` (racemic), the IC50 in series [4] turned out to be 700 nM. In series [2], this molecule came in with a log distribution coefficient (logD) of 3.
As to `CC(Nc1ccccc1)c1cc(C(=O)N(C)C)cn2c(=O)cc(N3CCOCC3)nc12` (racemic), in series [1], the “Intrinsic clearance (CLint)” value is 4.3 µL/min. This molecule returned a logD in series [2] of 2.7. Further, the apparent permeability from apical to basolateral (Papp A→B) at 10 µM in series [3] was 35.4 ×10⁻⁶ cm/s.
`CC(Nc1ccccc1)c1cc(C(=O)O)cn2c(=O)cc(N3CCOCC3)nc12` (racemic): the “Intrinsic clearance (CLint)” value in series [1] was below 4 µL/min. Further, the pH-dependent lipophilicity (logD) in series [2] stood at 0.6. Also, in series [3], the Papp A→B at 10 µM was 0.04 ×10⁻⁶ cm/s.
For the molecule `CC(Nc1ccccc1)c1cc(C(=O)NCCN2CCNCC2)cn2c(=O)cc(N3CCOCC3)nc12` (racemic), the “Intrinsic clearance (CLint)” value in series [1] was below 4 µL/min. For the same molecule, the logD in series [2] was 1.5.
For `COc1ccccc1OC(C)c1cc(C(=O)N(C)CCO)cn2c(=O)cc(N3CCOCC3)nc12` (racemic), the IC50 in series [4] turned out to be 9600 nM. The same molecule gave a logD in series [2] of 1.9.
As for `Cc1cc([C@@H](C)Nc2ccccc2C(=O)NS(C)(=O)=O)c2nc(N3CCOCC3)cc(=O)n2c1`, the IC50 in series [5] was 12 nM; in series [6], 160 nM. Further, in series [1], the “Intrinsic clearance (CLint)” value was 15 µL/min. This molecule also showed a logD in series [2] of 0.9. For the same molecule, the Papp A→B at 10 µM in series [3] is 0.11 ×10⁻⁶ cm/s.
With `COc1cccc(OC(C)c2cc(C(=O)N(C)CCO)cn3c(=O)cc(N4CCOCC4)nc23)c1` (racemic), the IC50 in series [4] was determined as 1900 nM. Also, in series [2], the logD was found to be 2.3.
Turning to `Cc1cc([C@@H](C)Nc2ccccc2C(=O)NO)c2nc(N3CCOCC3)cc(=O)n2c1`, the IC50 in series [5] was 84 nM; in series [6] it was 2880 nM. In addition, in series [1], the “Intrinsic clearance (CLint)” value amounted to 30.2 µL/min. Also, the logD in series [2] worked out at 1.5. Besides, the apical-to-basolateral permeability (Papp A→B) at 10 µM in series [3] amounted to 52 ×10⁻⁶ cm/s.
Consider `Cc1cc(C(C)Nc2ccccc2)c2nc(N3CCOCC3)cc(=O)n2c1` (racemic), for which the “Intrinsic clearance (CLint)” value in series [1] worked out at 20 µL/min. The IC50 in series [6] came out at 5800 nM. The Papp A→B at 10 µM in series [3] stood at 66 ×10⁻⁶ cm/s.
For the molecule `Cc1cc(C(C)Nc2cc(Cl)ccc2C(=O)O)c2nc(N3CCOCC3)cc(=O)n2c1` (racemic), in series [1], the “Intrinsic clearance (CLint)” value was 11.9 µL/min. Also, in series [2], the logD is 1.2. In addition, in series [3], the Papp A→B at 10 µM amounted to 15 ×10⁻⁶ cm/s.
Consider `Cc1cc(C(C)Nc2ccccc2S(=O)(=O)O)c2nc(N3CCOCC3)cc(=O)n2c1` (racemic), for which the “Intrinsic clearance (CLint)” value in series [1] is below 4 µL/min. This molecule showed a logD in series [2] of 0.3. The Papp A→B at 10 µM in series [3] is below 0.05 ×10⁻⁶ cm/s.
Consider `Cc1cc(OC(C)c2cc(C(=O)N(C)CCO)cn3c(=O)cc(N4CCOCC4)nc23)ccc1F` (racemic), for which the IC50 in series [4] was found to be 2500 nM. Further, the logD in series [2] amounted to 2.9.
With `CC(Nc1ccccc1)c1cc(C(=O)NCCN(C)C)cn2c(=O)cc(N3CCOCC3)nc12` (racemic), the “Intrinsic clearance (CLint)” value in series [1] is below 4 µL/min. In series [2], this molecule came in with a logD of 1.7.
In the case of `CC(Oc1cccc(C#N)c1)c1cc(C(=O)N(C)CCO)cn2c(=O)cc(N3CCOCC3)nc12` (racemic), in series [4], the IC50 was found to be 1500 nM. For the same molecule, the logD in series [2] came out at 2.
Regarding `CC(Nc1ccccc1)c1cc(C(=O)N(C)CCO)cn2c(=O)cc(N3CCOCC3)nc12` (racemic), in series [1], the “Intrinsic clearance (CLint)” value was below 4 µL/min. The log distribution coefficient (logD) in series [2] is 2. Further, in series [3], the Papp A→B at 10 µM is 4.3 ×10⁻⁶ cm/s.
Take `Cc1cccc(OC(C)c2cc(C(=O)N(C)CCO)cn3c(=O)cc(N4CCOCC4)nc23)c1` (racemic): the IC50 in series [4] was determined as 5000 nM. Moreover, the logD in series [2] came out at 2.8.
Regarding `CC(Nc1ccccc1)c1cc(C(=O)N2CCOCC2)cn2c(=O)cc(N3CCOCC3)nc12` (racemic), the “Intrinsic clearance (CLint)” value in series [1] was below 4 µL/min. The molecule further came in with a logD in series [2] of 2.7. For the same molecule, the Papp A→B at 10 µM in series [3] stood at 26.9 ×10⁻⁶ cm/s.
As to `CC(Oc1ccccc1)c1cc(C(=O)N(C)CCO)cn2c(=O)cc(N3CCOCC3)nc12` (racemic), the IC50 in series [4] came to 400 nM. Also, the logD in series [2] worked out at 2.3.
For `CC(Oc1ccccc1F)c1cc(C(=O)N(C)CCO)cn2c(=O)cc(N3CCOCC3)nc12` (racemic), the IC50 in series [4] came to 2100 nM. The same molecule had a pH-dependent lipophilicity (logD) in series [2] of 2.3.
